Activity calls are given as the source filed them. The calls are words filed in the database; no cut-off is given here.

From ChEMBL document CHEMBL4477197, “Antitumor Activity of Spicatoside A by Modulation of Autophagy and Apoptosis in Human Colorectal Cancer Cells” (J Nat Prod, 2016) come the findings set out here.

Assay [1] deals with HCT-116. The assay can be described thus: Induction of apoptosis in human HCT116 cells assessed as PARP cleavage at 30 uM after 24 hrs in presence of autophagy inhibitor 3-MA by Western blot analysis. The assay is classed as functional, cell-based. A digest of the protocol: (§1)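 HCT116 cells were pretreated 1 h with 2 mM 3-MA, then given 30 μM compound for a further 24 h. Whole-cell lysates were immunoblotted for LC3-II and cleaved PARP, with β-actin as loading standard and ECL detection. Blots are representative of three separate determinations.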
(In general: A western blot detects proteins with antibodies after separation by electrophoresis.)

Assay [2] has as its system HCT-116. The assay can be described thus: Induction of autophagy in human HCT116 cells assessed as increase in beclin 1 expression at 30 uM at 24 hrs by Western blot analysis. The assay is classed as functional, cell-based.
In assay [3] the test system is HCT-116. The assay can be described thus: Increase in LC3-2 levels in human HCT116 cells at 30 uM after 48 hrs in presence of z-IETD-FMK by Western blot analysis. The assay is classed as functional, cell-based. A digest of the protocol:
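HCT116 cells were cultured 48 h with 30 μM compound, with or without 20 μM z-IETD-FMK. Lysates were made in SDS loading buffer and 10–30 μg protein was resolved by 6–15% SDS-PAGE and transferred to PVDF. Blots were probed for cleaved caspase-8, beclin 1, cleaved beclin 1 and LC3-II, and detected by ECL.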

The subject of assay [4] is HCT-116. The assay can be described thus: Induction of autophagy in human HCT116 cells assessed as accumulation of LC3-2 at 30 uM after 24 hrs in presence of autophagy inhibitor 3-MA by Western blot analysis. It is filed as functional, cell-based. A digest of the protocol: as §1
The subject of assay [5] is HCT-116. The assay can be described thus: Induction of apoptosis in human HCT116 cells assessed as activation of caspase 9 at 10 to 30 uM after 48 hrs by Western blot analysis. It is filed as functional, cell-based. A digest of the protocol:
(§2)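 HCT116 cells were treated with the indicated concentrations for 48 h. Lysates were prepared in SDS sample buffer and 10–30 μg protein was separated by SDS-PAGE, blotted to PVDF and blocked in 5% BSA. Cleaved caspase-8, -9, -3 and PARP were detected by ECL.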

In assay [6] the test system is HCT-116. The assay can be described thus: Growth inhibition of human HCT116 cells after 24 hrs by SRB assay. The assay is classed as functional, cell-based. In a few lines:
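SRB assay. Cells were seeded at 6 × 10^3/well, grown 24 h, then fixed as day-zero controls or treated 24 or 48 h. They were fixed with 10% TCA and stained with 0.4% SRB in 1% acetic acid; dye was dissolved in 10 mM Tris pH 10.0 and read at 515 nm. Proliferation was normalized to day zero and control, and IC50 came from nonlinear regression. n = 3.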
(In general: The SRB assay estimates cell density from bound dye.)

Assay [7] relates to HCT-116. The assay can be described thus: Induction of apoptosis in human HCT116 cells at 20 uM after 48 hrs by Annexin V-FITC/propidium iodide staining based flow cytometry. The assay is classed as functional. A digest of the protocol: (§3)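 HCT116 cells were treated 48 h, then resuspended in binding buffer at 1 × 10^6 cells/mL. They were stained with annexin V-FITC and PI for 20 min at room temperature in the dark, diluted and analyzed immediately by flow cytometry for annexin V-positive cells. n = 3.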
On the technique in general: Flow cytometry measures light scatter and fluorescence of single cells or particles in a stream.

In assay [8] the test system is HCT-116. The assay can be described thus: Induction of apoptosis in human HCT116 cells assessed as activation of caspase 3 at 10 to 30 uM after 48 hrs by Western blot analysis. The assay is classed as functional, cell-based. In a few lines: as §2
The nature of assay [9]: Inhibition of PI3K/Akt/mTOR in human HCT116 cells assessed as upregulation of PTEN at 10 to 30 uM after 24 hrs by Western blot analysis. The assay is classed as cell-based. A digest of the protocol:
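HCT116 cells (RPMI 1640, 10% FBS, 37 °C, 5% CO2) exposed to the compound for 24 h, then lysed in 2× SDS sample buffer with NaF and orthovanadate and boiled. BCA-normalised protein (10−30 μg) run on 6−15% SDS-PAGE and blotted to PVDF. Blocked in 5% BSA/PBS-Tween, probed for PI3K, PTEN, Akt and mTOR, and detected by ECL. Blots are representative of three determinations.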

The target of assay [10] is Cellular tumor antigen p53 (Homo sapiens) (UniProt P04637). The assay can be described thus: Induction of p53 expression in human HCT116 cells assessed as increase in p21 levels after 24 hrs by Western blot analysis. The assay is classed as cell-based.
Sequence of Cellular tumor antigen p53 (Homo sapiens) (P04637 whole entry, looked up): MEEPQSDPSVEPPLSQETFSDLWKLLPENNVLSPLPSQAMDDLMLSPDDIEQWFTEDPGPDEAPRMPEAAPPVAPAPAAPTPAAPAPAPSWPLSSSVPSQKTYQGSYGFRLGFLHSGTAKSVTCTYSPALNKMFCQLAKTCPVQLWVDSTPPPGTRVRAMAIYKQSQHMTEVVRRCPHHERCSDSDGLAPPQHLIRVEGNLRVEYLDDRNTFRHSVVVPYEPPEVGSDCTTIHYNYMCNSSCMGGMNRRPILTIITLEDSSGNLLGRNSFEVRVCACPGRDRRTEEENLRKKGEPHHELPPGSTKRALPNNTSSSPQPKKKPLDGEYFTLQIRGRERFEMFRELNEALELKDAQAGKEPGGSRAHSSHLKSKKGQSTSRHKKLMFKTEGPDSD
Assay [11] concerns HCT-116. The assay can be described thus: Induction of autophagy in human HCT116 cells assessed as increase in LAMP1 expression at 30 uM at 24 hrs by Western blot analysis. It is filed as functional, cell-based.
For assay [12], the system named is HCT-116. The assay can be described thus: Cell cycle arrest in human HCT116 cells assessed as accumulation at subG1 phase at 10 uM after 48 hrs by propidium iodide staining based flow cytometry. The assay is classed as functional.
For assay [13], the system named is A549. The assay can be described thus: Antiproliferative activity against human A549 cells after 24 to 72 hrs by SRB assay. It is filed as functional, cell-based. In a few lines: (§4)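 Cells from ATCC were grown at 37 °C in 5% CO2, in RPMI 1640 (A549, HCT116, SNU-638) or DMEM (MDA-MB-231, SK-HEP-1, MRC5) with 10% FBS. They were seeded at 6 × 10^3 cells/well for 24 h, then exposed for 72 h. Cells were TCA-fixed, stained with 0.4% SRB, and read at 515 nm against day-zero plates. IC50 came from nonlinear regression, as means ± SD.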

The test system of assay [14] is HCT-116. The assay can be described thus: Induction of apoptosis in human HCT116 cells at 10 uM after 48 hrs by Annexin V-FITC/propidium iodide staining based flow cytometry. It is filed as functional. A digest of the protocol: as §3
Assay [15] has as its system HCT-116. The assay can be described thus: Induction of apoptosis in human HCT116 cells assessed as downregulation of Bcl-2 levels at 10 to 30 uM after 48 hrs by Western blot analysis. It is filed as functional, cell-based.
Assay [16] concerns SK-HEP1. The assay can be described thus: Antiproliferative activity against human SKHEP1 cells after 24 to 72 hrs by SRB assay. It is filed as functional, cell-based. A digest of the protocol:
as §4

In assay [17] the test system is HCT-116. The assay can be described thus: Induction of autophagy in human HCT116 cells assessed as downregulation of p62 expression at 10 to 30 uM after 24 hrs by Western blot analysis. It is filed as functional, cell-based. A digest of the protocol:
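HCT116 cells were cultured 24 h with the indicated concentrations. Lysates were made in SDS buffer with NaF and orthovanadate and quantified by BCA; 10–30 μg protein was separated by 6–15% SDS-PAGE and transferred to PVDF. After 5% BSA blocking, blots were probed for LC3-II, beclin 1, p62, LAMP1 and cathepsin D, with ECL detection.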

Assay [18] concerns HCT-116. The assay can be described thus: Induction of autophagy in human HCT116 cells assessed as accumulation of LC3-2 at 20 uM after 24 hrs in presence of bafilomycin A1 by Western blot analysis. The assay is classed as functional, cell-based. A digest of the protocol: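 HCT116 cells were exposed 24 h to 20 μM compound, 2.5 nM bafilomycin A1, or both together. LC3-II was measured by Western blot with β-actin as internal standard. Blots are representative of three separate determinations.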

Assay [19] has as its system HCT-116. The assay can be described thus: Induction of apoptosis in human HCT116 cells assessed as increase in cytochrome c levels in cytosol after 48 hrs by Western blot analysis. The assay is classed as functional, cell-based.
Assay [20] relates to SNU-638. The assay can be described thus: Antiproliferative activity against human SNU638 cells after 24 to 72 hrs by SRB assay. It is filed as functional, cell-based. In a few lines: as §4
In assay [21] the test system is Mus musculus. The assay can be described thus: Induction of PARP cleavage in human HCT116 cells xenografted in BALB/c-nu mouse at 2.5 to 5 mg/kg, ip administered three times per week for 28 days measured post dosing by Western blot analysis. It is filed as functional, organism-based. A digest of the protocol:
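Excised xenograft tumors (2.5 or 5 mg/kg ip, three times weekly for 28 days) were frozen. Portions were thawed on ice and homogenized in Complete Lysis Buffer, then protein was quantified. Cleaved PARP was detected by Western blot with β-actin as internal standard; blots shown are representative of three determinations.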

Usually IC50 stands for the midpoint of a concentration-inhibition curve. Read a low IC50 as inhibition by little substance. `C[C@H]1CC[C@@]2(OC1)O[C@H]1C[C@H]3[C@@H]4CC=C5C[C@@H](O)C[C@@H](O[C@@H]6O[C@H](C)[C@H](O)[C@H](O[C@@H]7OC[C@@H](O)[C@H](O)[C@H]7O)[C@H]6O[C@@H]6O[C@H](CO)[C@@H](O)[C@H](O)[C@H]6O)[C@]5(C)[C@H]4CC[C@]3(C)[C@H]1[C@@H]2C`: the result in assay [1], in assay [2], in assay [3], in assay [5], in assay [8] and in [11] was Active. Further, the result in assay [15], in [17], in [18] and in [21] was Active. For the same compound, the result in [4] was inactive. For the same compound, the “growth inhibition (GI)” value in [6] is “Dose-dependent effect”. Further, the IC50 is 28.9 µM in assay [6] (HCT-116, 24 h); 26 µM in assay [13]; 15.5 µM in assay [16]; 14.8 µM in assay [20]. The Activity is 18.58% in assay [7]; “Dose-dependent effect” in assay [10]; 5.52% in [12]; 13.42% in assay [14]; “Dose-dependent effect” in [19]. For the same compound, the inhibition result in assay [9] was “Active”.
